According to ChEMBL document CHEMBL1821586, “Identification and biological activities of new taccalonolide microtubule stabilizers” (J Med Chem, 2011):
The source made the active and inactive calls. The rule behind the calls is not given here.

Legend:
[1] = Antitumor activity against mouse 16/C cells allografted in mouse B6C3F1 assessed as decrease in tumor mass at 56 mg/kg, iv administered on days 1,4,6 and day 8 or 9 relative to control; type: functional
In short: (§1)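 Female B6C3F1 mice (mean 19.3 ± 1.0 g) carried bilateral s.c. Mammary 16/C tumor fragments implanted day 0, 5 mice/group. […] All were given IV in 0.2 ml. Tumor mass = L×W²/2, measured 2–3 times weekly. %T/C = treated/control median mass, zeros included, taken when control tumors reach ~700–1200 mg.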

Mus musculus [2] = experiment: Toxicity in B6C3F1 mouse allografted with mouse 16/C cells assessed as mean body weight loss at 56 mg/kg, iv administered on days 1,4,6 and day 8 or 9 (reference value: -2.2%); type: organism-based; design: dose 56 mg/kg, route intravenous; details: in vivo
[3] = Antitumor activity against mouse 16/C cells allografted in mouse B6C3F1 assessed as delay in tumor growth at 40 mg/kg, iv administered on days 1,4,6 and day 8 or 9 relative to control; type: functional
In short: (§2)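 Mammary 16/C fragments implanted s.c. bilaterally in female B6C3F1 mice on day 0, 5 mice/group, IV dosing in 0.2 ml. Tumors measured 2–3 times weekly. T-C = median days for treated vs control tumors to reach 1000 mg. Gross log cell kill = (T-C)/3.32×Td, with Td the doubling time from a log-linear fit of control tumor growth.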

[4] = Antitumor activity against mouse 16/C cells allografted in mouse B6C3F1 assessed as delay in tumor growth at 56 mg/kg, iv administered on days 1,4,6 and day 8 or 9 relative to control; type: functional; in short: as §2
HeLa [5] = experiment: Cell cycle arrest in human HeLa cells assessed as accumulation of cells at G2/M phase at 3.5 uM after 18 hrs by flow cytometric analysis; type: functional, cell-based
In short: (§3)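 DNA stained with propidium iodide (Krishan's reagent); DNA content measured by flow cytometry and plotted as PI intensity vs events.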

HeLa [6] = experiment: Inhibition of beta tubulin in human HeLa cells assessed asultiple abnormal mitotic spindle formation at 3.5 uM after 18 hrs by immunofluorescence analysis; type: cell-based
HeLa [7] = experiment: Antiproliferative activity against human HeLa cells after 48 hrs by SRB assay; type: functional, cell-based
In short: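 HeLa cells grown in BME with 10% FBS and 50 µg/ml gentamicin, drug-treated 48 h, proliferation read by SRB assay.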

[8] = Antitumor activity against mouse 16/C cells allografted in mouse B6C3F1 assessed as gross log cell killing at 40 mg/kg, iv administered on days 1,4,6 and day 8 or 9 relative to control; type: functional
In short: (§4)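 Mammary 16/C tumor fragments implanted bilaterally s.c. in female B6C3F1 mice on day 0, 5 mice/group. Taccalonolides in 50% DMSO:50% Cremophor stock, diluted with sterile water, given i.v. in 0.2 ml on days 1, 4, 6, plus one dose 2–3 days later (A, N) or further doses days 8, 9, 11 (E). Tumor mass = length × width²/2, measured 2–3 times weekly. Gross log cell kill = (T-C)/3.32 × Td, with T-C the days to 1000 mg.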

[9] = Toxicity in B6C3F1 mouse allografted with mouse 16/C cells assessed as lethality at 56 mg/kg, iv; type: organism-based; design: dose 56 mg/kg, route intravenous; details: in vivo, read-out: Activity
Mus musculus [10] = experiment: Toxicity in B6C3F1 mouse allografted with mouse 16/C cells assessed as mean body weight loss at 40 mg/kg, iv administered on days 1,4,6 and day 8 or 9 (reference value: -2.2%); type: organism-based; design: dose 40 mg/kg, route intravenous; details: in vivo
[11] = Antitumor activity against mouse 16/C cells allografted in mouse B6C3F1 assessed as gross log cell killing at 56 mg/kg, iv administered on days 1,4,6 and day 8 or 9 relative to control; type: functional; in short: as §4
HeLa [12] = experiment: Induction of interphase microtubule bundling in human HeLa cells at 3.5 uM after 18 hrs by indirect immunofluorescence analysis; type: cell-based
[13] = Antitumor activity against mouse 16/C cells allografted in mouse B6C3F1 assessed as decrease in tumor mass at 40 mg/kg, iv administered on days 1,4,6 and day 8 or 9 relative to control; type: functional; in short: as §1
Mus musculus [14] = experiment: Toxicity in B6C3F1 mouse allografted with mouse 16/C cells assessed as mean body weight loss at 20 mg/kg, iv administered on days 1,4,6 and day 8 or 9 (reference value: -2.2%); type: organism-based; design: dose 20 mg/kg, route intravenous; details: in vivo
HeLa [15] = experiment: Inhibition of beta tubulin in human HeLa cells assessed asultiple abnormal mitotic spindle formation at 1.3 uM after 18 hrs by immunofluorescence analysis; type: cell-based
HeLa [16] = experiment: Cell cycle arrest in human HeLa cells assessed as accumulation of cells at G2/M phase at 1.3 uM after 18 hrs by flow cytometric analysis; type: functional, cell-based; in short: as §3
[17] = Toxicity in B6C3F1 mouse allografted with mouse 16/C cells assessed as lethality at 20 mg/kg, iv administered on days 1,4,6 and day 8 or 9 measured after 12 days relative to control; type: organism-based; design: dose 20 mg/kg, route intravenous; details: in vivo, read-out: Activity
In short: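 Female B6C3F1 mice, 5 per group, bore bilateral s.c. Mammary 16/C fragments. Taccalonolides in DMSO:Cremophor diluted with water were given i.v. on days 1, 4, 6 plus a later dose (A, N) or days 8, 9, 11 (E). Mice were weighed and observed daily, and lethality was recorded per group.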

HeLa [18] = experiment: Induction of interphase microtubule bundling in human HeLa cells at 1.3 uM after 18 hrs by indirect immunofluorescence; type: cell-based
[19] = Antitumor activity against mouse 16/C cells allografted in mouse B6C3F1 assessed as delay in tumor growth at 36 mg/kg, iv administered on days 1,4,6 and day 8 or 9 relative to control; type: functional; in short: as §2
[20] = Antitumor activity against mouse 16/C cells allografted in mouse B6C3F1 assessed as delay in tumor growth at 20 mg/kg, iv administered on days 1,4,6 and day 8 or 9 relative to control; type: functional; in short: as §2
Mus musculus [21] = experiment: Toxicity in B6C3F1 mouse allografted with mouse 16/C cells assessed as mean body weight loss at 36 mg/kg, iv administered on days 1,4,6 and day 8 or 9 (reference value: -2.2%); type: organism-based; design: dose 36 mg/kg, route intravenous; details: in vivo
[22] = Antitumor activity against mouse 16/C cells allografted in mouse B6C3F1 assessed as gross log cell killing at 20 mg/kg, iv administered on days 1,4,6 and day 8 or 9 relative to control; type: functional; in short: as §4
[23] = Antitumor activity against mouse 16/C cells allografted in mouse B6C3F1 assessed as gross log cell killing at 36 mg/kg, iv administered on days 1,4,6 and day 8 or 9 relative to control; type: functional; in short: as §4
[24] = Antitumor activity against mouse 16/C cells allografted in mouse B6C3F1 assessed as decrease in tumor mass at 36 mg/kg, iv administered on days 1,4,6 and day 8 or 9 relative to control; type: functional; in short: as §1
[25] = Antitumor activity against mouse 16/C cells allografted in mouse B6C3F1 assessed as decrease in tumor mass at 20 mg/kg, iv administered on days 1,4,6 and day 8 or 9 relative to control; type: functional; in short: as §1

Which T/C [1] does the source give for CC(=O)O[C@@H]1[C@H]2[C@H]3[C@H]([C@H](OC(C)=O)[C@H](OC(C)=O)[C@]2(C)[C@@H]2[C@@H]1[C@]1(C)C(=C[C@H]2C)OC(=O)[C@@]1(C)O)[C@]1(C)[C@H](C[C@@H]2O[C@@H]2[C@@H]1OC(C)=O)C(=O)[C@@H]3O [TACCALONOLIDE A] here?
Its T/C is 0%.

What about the Activity (Mus musculus [2]) of the same compound?
Its Activity is -16.7%.

And the Time [3]?
The Time was 4 days.

And the Time [4]?
Its Time is 16 days.

What about the Activity (HeLa [5]) of the same compound?
The Activity was “Active”.

And the inhibition (HeLa [6])?
Its inhibition is “Active”.

What about the IC50 (HeLa [7]) of the same compound?
Its IC50 is 594 nM.

And the LCK [8]?
Its LCK is 1.

What about the mortality [9] of the same compound?
The mortality was 20%.

And the Activity (Mus musculus [10])?
The Activity was -6.3%.

And the LCK [11]?
Its LCK is 4.

And the Activity (HeLa [12])?
Its Activity is “Active”.

And the T/C [13]?
Its T/C is 24%.

With CC(=O)O[C@H]1C[C@H]2[C@H]([C@@H]3[C@@H](O)[C@@H]4[C@H]([C@H](C)C=C5OC(=O)[C@@](C)(O)[C@@]54C)[C@]31C)[C@@H](O)C(=O)[C@H]1C[C@@H]3O[C@@H]3[C@H](OC(C)=O)[C@@]12C [TACCALONOLIDE N] as the compound, how does the Activity (Mus musculus [14]) read?
The Activity was -2.1%.

What about the inhibition (HeLa [15]) of the same compound?
Its inhibition is “Active”.

And the Activity (HeLa [16])?
Its Activity is “Active”.

What about the mortality at 288 h [17] of the same compound?
Its mortality at 288 h is 0%.

And the Activity (HeLa [18])?
The Activity was “Active”.

What about the Time [19] of the same compound?
Its Time is 5 days.

What about the Time [20] of the same compound?
Its Time is 1 days.

And the IC50 (HeLa [7])?
The IC50 was 247 nM.

What about the Activity (Mus musculus [21]) of the same compound?
The Activity was -8.2%.

And the LCK [22]?
Its LCK is 0.25.

And the LCK [23]?
The LCK was 1.25.

And the T/C [24]?
The T/C was 0%.

And the T/C [25]?
The T/C was 43%.
